Assay results: ChEMBL document CHEMBL2321839, “Novel limonene and citral based 2,5-disubstituted-1,3,4-oxadiazoles: a natural product coupled approach to semicarbazones for antiepileptic activity” (Bioorg Med Chem Lett, 2013)
Activity calls are given as the source filed them. No cut-off for these calls is given here.

Columns and labels:
[1] = tested on: Mus musculus; assay: Antiepileptic activity in Swiss albino mouse assessed as protection against maximal-electric shock-induced seizures at 300 mg/kg, ip measured after 4 hrs; type: functional, organism-based; set-up: dose 300 mg/kg
How it was run: (§1)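 Male Swiss albino mice (18–25 g), compounds given ip at 30, 100 and 300 mg/kg. Seizures induced by maximal electroshock (MES) or subcutaneous pentylenetetrazole (scPTZ). Protection scored at 0.5 and 4.0 h after dosing.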

[2] = tested on: Mus musculus; assay: Antiepileptic activity in Swiss albino mouse assessed as protection against maximal-electric shock-induced seizures at 300 mg/kg, ip measured after 0.5 hrs; type: functional, organism-based; set-up: dose 300 mg/kg; how it was run: as §1
[3] = tested on: Mus musculus; assay: Neurotoxicity against Swiss albino mouse by rotarod test at 300 mg/kg, ip after 4 hrs; type: toxicity, organism-based; set-up: dose 300 mg/kg, route intraperitoneal; conditions: in vivo
How it was run: (§2)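 Acute neurotoxicity tested by rotorod in male Swiss albino mice (18–25 g) given 30, 100 or 300 mg/kg ip. Read at 0.5 and 4.0 h post-dose. Result is the minimal dose causing toxicity in half or more of the animals; a dash means none up to 300 mg/kg.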

[4] = tested on: Mus musculus; assay: Neurotoxicity against ip dosed Swiss albino mouse after 0.5 hrs by rotarod test; type: toxicity, organism-based; conditions: in vivo; how it was run: as §2
[5] = tested on: Rattus norvegicus; assay: Antiepileptic activity in Wistar rat assessed as protection against scSTY-induced seizures at 300 mg/kg, ip measured after 4 hrs; type: functional, organism-based; set-up: dose 300 mg/kg
How it was run: (§3)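 Male Wistar rats (100–150 g), compounds given ip at 30, 100 and 300 mg/kg. Seizures induced by subcutaneous strychnine (scSTY). Activity read 0.5 and 4.0 h after dosing. Reported as the minimal dose active in at least half of the animals; a dash means no activity at 300 mg/kg.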

[6] = tested on: Rattus norvegicus; assay: Antiepileptic activity in Wistar rat assessed as protection against scSTY-induced seizures at 300 mg/kg, ip measured after 0.5 hrs; type: functional, organism-based; set-up: dose 300 mg/kg; how it was run: as §3
[7] = tested on: Mus musculus; assay: Antiepileptic activity in Swiss albino mouse assessed as protection against scPTZ-induced seizures at 300 mg/kg, ip measured after 4 hrs; type: functional, organism-based; set-up: dose 300 mg/kg; how it was run: as §1
[8] = tested on: Mus musculus; assay: Antiepileptic activity in Swiss albino mouse assessed as protection against scPTZ-induced seizures at 300 mg/kg, ip measured after 0.5 hrs; type: functional, organism-based; set-up: dose 300 mg/kg; how it was run: as §1
[9] = tested on: Rattus norvegicus; assay: Antiepileptic activity in ip dosed Wistar rat assessed as protection against scSTY-induced seizures after 4 hrs; type: functional; conditions: read-out: MED; how it was run: as §3
[10] = tested on: Mus musculus; assay: Antiepileptic activity in ip dosed Swiss albino mouse assessed as protection against scPTZ-induced seizures after 4 hrs; type: functional; conditions: read-out: MED; how it was run: as §1
[11] = tested on: Mus musculus; assay: Antiepileptic activity in ip dosed Swiss albino mouse assessed as protection against maximal-electric shock-induced seizures after 4 hrs; type: functional; conditions: read-out: MED; how it was run: as §1
[12] = tested on: Rattus norvegicus; assay: Antiepileptic activity in Wistar rat assessed as GABA level in cerebellum per 100 mg at 100 mg/kg ip after 2 hrs (reference value: 23.48+/- 2.48 ug); type: functional; conditions: route intraperitoneal
[13] = tested on: Rattus norvegicus; assay: Antiepileptic activity in Wistar rat assessed as GABA level in medulla oblangata per 100 mg at 100 mg/kg ip after 2 hrs (reference value: 31.86 +/- 4.65 ug); type: functional, Medulla oblongata; conditions: route intraperitoneal
[14] = tested on: Rattus norvegicus; assay: Antiepileptic activity in Wistar rat assessed as GABA level in midbrain per 100 mg at 100 mg/kg ip after 2 hrs (reference value: 35.42 +/- 2.14 ug); type: functional; conditions: route intraperitoneal
[15] = tested on: Mus musculus; assay: Neurotoxicity against Swiss albino mouse by rotarod test at 300 mg/kg, ip after 0.5 hrs; type: toxicity, organism-based; set-up: dose 300 mg/kg, route intraperitoneal; conditions: in vivo; how it was run: as §2
[16] = tested on: Mus musculus; assay: Antiepileptic activity in ip dosed Swiss albino mouse assessed as protection against maximal-electric shock-induced seizures after 0.5 hrs; type: functional; conditions: read-out: MED; how it was run: as §1
[17] = tested on: Mus musculus; assay: Neurotoxicity against ip dosed Swiss albino mouse after 4 hrs by rotarod test; type: toxicity, organism-based; conditions: in vivo; how it was run: as §2
[18] = tested on: Rattus norvegicus; assay: Neurotoxicity in Wistar rat at 30 mg/kg, po measured at 4 hrs by rotarod test; type: toxicity, organism-based; set-up: dose 30 mg/kg, route oral; conditions: in vivo
How it was run: (§4)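 Neurotoxicity assessed in Wistar rats (100–150 g) after a 30 mg/kg oral dose, read at 0.25, 0.5, 1, 2 and 4 h.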

[19] = tested on: Rattus norvegicus; assay: Neurotoxicity in Wistar rat at 30 mg/kg, po measured at 2 hrs by rotarod test; type: toxicity, organism-based; set-up: dose 30 mg/kg, route oral; conditions: in vivo; how it was run: as §4
[20] = tested on: Rattus norvegicus; assay: Neurotoxicity in Wistar rat at 30 mg/kg, po measured at 1 hr by rotarod test; type: toxicity, organism-based; set-up: dose 30 mg/kg, route oral; conditions: in vivo; how it was run: as §4
[21] = tested on: Rattus norvegicus; assay: Neurotoxicity in Wistar rat at 30 mg/kg, po measured at 0.5 hrs by rotarod test; type: toxicity, organism-based; set-up: dose 30 mg/kg, route oral; conditions: in vivo; how it was run: as §4
[22] = tested on: Rattus norvegicus; assay: Neurotoxicity in Wistar rat at 30 mg/kg, po measured at 0.25 hrs by rotarod test; type: toxicity, organism-based; set-up: dose 30 mg/kg, route oral; conditions: in vivo; how it was run: as §4
[23] = tested on: Rattus norvegicus; assay: Antiepileptic activity in Wistar rat assessed as protection against maximal electric shock-induced seizures at 30 mg/kg, po measured at 4 hrs; type: functional
How it was run: (§5)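 Single oral dose of 30 mg/kg in Wistar rats (100–150 g), tested by MES challenge at 0.25, 0.5, 1, 2 and 4 h.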

[24] = tested on: Rattus norvegicus; assay: Antiepileptic activity in Wistar rat assessed as protection against maximal electric shock-induced seizures at 30 mg/kg, po measured at 2 hrs; type: functional; how it was run: as §5
[25] = tested on: Rattus norvegicus; assay: Antiepileptic activity in Wistar rat assessed as protection against maximal electric shock-induced seizures at 30 mg/kg, po measured at 1 hr; type: functional; how it was run: as §5
[26] = tested on: Rattus norvegicus; assay: Antiepileptic activity in Wistar rat assessed as protection against maximal electric shock-induced seizures at 30 mg/kg, po measured at 0.5 hrs; type: functional; how it was run: as §5
[27] = tested on: Rattus norvegicus; assay: Antiepileptic activity in Wistar rat assessed as protection against maximal electric shock-induced seizures at 30 mg/kg, po measured at 0.25 hrs; type: functional; how it was run: as §5

## CC(C)=CC/C=C(/C)C/C=N/NC(=O)Nc1nnc(-c2cccc(O)c2)o1
[1]
  Activity: inactive
[2]
  Activity: inactive
[3]
  Activity: Non-toxic
[4]
  MTC: 300 mg/kg
[5]
  Activity: inactive
[6]
  Activity: inactive
[7]
  Activity: inactive
[8]
  Activity: inactive

## CC(C)=CC/C=C(/C)C/C=N/NC(=O)Nc1nnc(-c2ccc(O)cc2)o1
[2]
  Activity: inactive
[9]
  minimal effective dose: 300 mg/kg
[10]
  minimal effective dose: 300 mg/kg
[11]
  minimal effective dose: 300 mg/kg
[12]
  Activity: 28.25 µg
[13]
  Activity: 34.42 µg
[14]
  Activity: 52.82 µg
[3]
  Activity: Non-toxic
[15]
  Activity: Non-toxic
[6]
  Activity: inactive
[8]
  Activity: inactive

## C=C(C)[C@@H]1CC=C(C)/C(=N/NC(=O)Nc2nnc(-c3ccc(Cl)cc3)o2)C1
[9]
  minimal effective dose: 300 mg/kg
[10]
  minimal effective dose: 300 mg/kg
[11]
  minimal effective dose: 300 mg/kg
[16]
  minimal effective dose: 100 mg/kg
[3]
  Activity: Non-toxic
[15]
  Activity: Non-toxic
[6]
  Activity: inactive
[8]
  Activity: inactive

## CC(C)=CC/C=C(/C)C/C=N/NC(=O)Nc1nnc(-c2ccc(F)cc2)o1
[2]
  Activity: inactive
[10]
  minimal effective dose: 300 mg/kg
[11]
  minimal effective dose: 300 mg/kg
[15]
  Activity: Non-toxic
[5]
  Activity: inactive
[6]
  Activity: inactive
[8]
  Activity: inactive

## C=C(C)[C@@H]1CC=C(C)/C(=N/NC(=O)Nc2nnc(-c3cccc(O)c3)o2)C1
[1]
  Activity: inactive
[2]
  Activity: inactive
[10]
  minimal effective dose: 300 mg/kg
[3]
  Activity: Non-toxic
[4]
  MTC: 300 mg/kg
[5]
  Activity: inactive
[6]
  Activity: inactive
[8]
  Activity: inactive

## CC(C)=CC/C=C(/C)C/C=N/NC(=O)Nc1nnc(-c2ccc(C)cc2)o1
[2]
  Activity: inactive
[11]
  minimal effective dose: 300 mg/kg
[3]
  Activity: Non-toxic
[15]
  Activity: Non-toxic
[17]
  MTC: 300 mg/kg
[5]
  Activity: inactive
[6]
  Activity: inactive
[7]
  Activity: inactive
[8]
  Activity: inactive

## C=C(C)[C@@H]1CC=C(C)/C(=N/NC(=O)Nc2nnc(-c3ccc(OC)cc3)o2)C1
[2]
  Activity: inactive
[9]
  minimal effective dose: 300 mg/kg
[10]
  minimal effective dose: 300 mg/kg
[11]
  minimal effective dose: 300 mg/kg
[3]
  Activity: Non-toxic
[15]
  Activity: Non-toxic
[6]
  Activity: inactive
[8]
  Activity: inactive

## O=C1NC(=O)C(c2ccccc2)(c2ccccc2)N1 [PHENYTOIN]
[9]
  minimal effective dose: 100 mg/kg
[11]
  minimal effective dose: 30 mg/kg
[16]
  minimal effective dose: 30 mg/kg
[18]
  Activity: Non-toxic
[19]
  Activity: Non-toxic
[20]
  Activity: Non-toxic
[21]
  Activity: Non-toxic
[22]
  Activity: Non-toxic
[23]
  Activity: 0%
[24]
  Activity: 75%
[25]
  Activity: 50%
[26]
  Activity: 50%
[27]
  Activity: 75%
[4]
  MTC: 100 mg/kg
[17]
  MTC: 100 mg/kg
[6]
  Activity: inactive
[7]
  Activity: inactive
[8]
  Activity: inactive

## C=C(C)[C@@H]1CC=C(C)/C(=N/NC(=O)Nc2nnc(-c3ccccc3O)o2)C1
[2]
  Activity: inactive
[11]
  minimal effective dose: 300 mg/kg
[15]
  Activity: Non-toxic
[17]
  MTC: 300 mg/kg
[5]
  Activity: inactive
[6]
  Activity: inactive
[7]
  Activity: inactive
[8]
  Activity: inactive

## CC(C)=CC/C=C(/C)C/C=N/NC(=O)Nc1nnc(-c2ccccc2)o1
[1]
  Activity: inactive
[2]
  Activity: inactive
[15]
  Activity: Non-toxic
[17]
  MTC: 300 mg/kg
[5]
  Activity: inactive
[6]
  Activity: inactive
[7]
  Activity: inactive
[8]
  Activity: inactive

## C=C(C)[C@@H]1CC=C(C)/C(=N/NC(=O)Nc2nnc(-c3ccc(C)cc3)o2)C1
[2]
  Activity: inactive
[11]
  minimal effective dose: 300 mg/kg
[3]
  Activity: Non-toxic
[4]
  MTC: 300 mg/kg
[5]
  Activity: inactive
[6]
  Activity: inactive
[7]
  Activity: inactive
[8]
  Activity: inactive

## C=C(C)[C@@H]1CC=C(C)/C(=N/NC(=O)Nc2nnc(-c3ccccc3)o2)C1
[2]
  Activity: inactive
[11]
  minimal effective dose: 300 mg/kg
[15]
  Activity: Non-toxic
[17]
  MTC: 300 mg/kg
[5]
  Activity: inactive
[6]
  Activity: inactive
[7]
  Activity: inactive
[8]
  Activity: inactive

## COc1ccc(-c2nnc(NC(=O)N/N=C/C/C(C)=C\CC=C(C)C)o2)cc1
[1]
  Activity: inactive
[2]
  Activity: inactive
[9]
  minimal effective dose: 300 mg/kg
[3]
  Activity: Non-toxic
[15]
  Activity: Non-toxic
[6]
  Activity: inactive
[7]
  Activity: inactive
[8]
  Activity: inactive

## CC(C)=CC/C=C(/C)C/C=N/NC(=O)Nc1nnc(-c2ccccc2O)o1
[1]
  Activity: inactive
[2]
  Activity: inactive
[10]
  minimal effective dose: 300 mg/kg
[4]
  MTC: 300 mg/kg
[5]
  Activity: inactive
[6]
  Activity: inactive
[8]
  Activity: inactive

## CC(C)=CC/C=C(/C)C/C=N/NC(=O)Nc1nnc(-c2ccc(Cl)cc2)o1
[11]
  minimal effective dose: 300 mg/kg
[16]
  minimal effective dose: 100 mg/kg
[3]
  Activity: Non-toxic
[15]
  Activity: Non-toxic
[5]
  Activity: inactive
[6]
  Activity: inactive
[7]
  Activity: inactive
[8]
  Activity: inactive
